T cell modulator = T cell immune modulation candidate. 2C CD8+ T cell-vesicle binding, flow cytometry; hits give low values. response (vesicle binding), % at 7 µM. 0.068% of 330,000 active;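 active means response, share of CD8 T cells binding vesicles, and their 90th percentile fluorescence all below set limits, cut at about 80% in these data, passing the limit was not always enough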;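 further: values below 100% mean blocked vesicle binding to the CD8+ T cells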
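Read-out – percent CD8+ FL2 mean versus row control · System – murine 2C transgenic CD8+ T lymphocytes · Times – 1.5 h cell–vesicle binding at 37 °C, then 20 min icy labelling · Control set – naked vesicles low, QL9 vesicles with vehicle high · Detection – cytometric PE anti-B7-1 and Alexa647 anti-CD8 signals after 1% paraformaldehyde fixation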
Arrestin-AP2 inh = blocks beta-arrestin peptide binding to AP2 adaptin | FITC-arrestin peptide / GST-AP2 beads, flow cytometry; AP2 beta2 appendage carries R879A mutation | 0.31% of 340,000 active | inhibition, % at 10 µM;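 active means inhibition above a set limit, near 3 SD of compounds lacking own fluorescence, cut at about 54% in these data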;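 further: plate controls were DMSO wells for no effect and 5 µM unlabelled arrestin peptide for full effect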
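System: GST-tagged AP2 beta2-adaptin appendage (R879A) on 4 µm glutathione beads / Reagent: FITC-arrestin peptide, 50 nM / Detection: HyperCyt-sampled flow cytometry, FL1 channel, ex 488/em 535 nm / Timing: 12 min plus 1 h, RT / Buffer or medium: PBS plus Tween 20 (0.05%) and BSA (0.1%)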
Pemphigus Ab inh = human desmoglein-3 autoantibody binding inhibition; P32926; DSG3-coupled beads, scFv-anti-DSG3-GFP binding, flow cytometry; hits give low values; binding (percent of control), % at 10 µM; 0.48% of 310,000 active; AID 588358;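 active means binding more than 3 SD below its plate's average and above zero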;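 further: hits lower antibody fragment binding to DSG3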
JMJD2C inh = inhibitors of human GASC-1 (JMJD2C) demethylase; Q9H3R0; GST-JMJD2C(1-420) H3K9me3 demethylation, DELFIA europium; inhibition, % at 2.35 µM; 0.069% of 330,000 active; AID 2099;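 active means more than half of a compound's replicate wells show inhibition beyond 50%, single wells judged on their own value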;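 further: signal counts dimethyl H3K9 product captured on neutravidin plate; 0% = median of DMSO wells and 100% = 0.3 times that DMSO median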
LANA-H2A inh = blocks KSHV LANA binding to histone H2A/H2B. cell-free LANA-H2A/H2B peptide, fluorescence polarization. inhibition, % (concentration not given with the values). 0.6% of 320,000 active. AID 2629; in the data active means inhibition mostly above about 10%, no sharp cut-off; inactive means mostly below about 6.7%
HDAC3 inhib = human HDAC3 inhibition | O15379 | recombinant HDAC3, fluorogenic peptide/trypsin coupled, fluorescence | inhibition, % at 8.3 µM | 0.15% of 320,000 active; in the data active means inhibition above about 26%, passing the limit was not always enough
Target sequence (O15379 whole entry, looked up): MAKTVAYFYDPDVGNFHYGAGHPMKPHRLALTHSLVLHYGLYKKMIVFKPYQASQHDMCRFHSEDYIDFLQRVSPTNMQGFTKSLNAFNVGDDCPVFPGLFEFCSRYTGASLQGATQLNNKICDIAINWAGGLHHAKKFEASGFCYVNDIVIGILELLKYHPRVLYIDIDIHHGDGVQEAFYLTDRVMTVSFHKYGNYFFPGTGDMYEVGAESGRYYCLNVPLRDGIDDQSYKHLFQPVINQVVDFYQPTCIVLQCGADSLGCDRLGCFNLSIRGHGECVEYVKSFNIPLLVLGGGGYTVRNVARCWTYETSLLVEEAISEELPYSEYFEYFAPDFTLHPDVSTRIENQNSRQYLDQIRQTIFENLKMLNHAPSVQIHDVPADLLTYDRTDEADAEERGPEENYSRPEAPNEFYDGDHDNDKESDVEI
Active calls of the source: *; i = inactive; . = not tested or not shown. Only some compounds are listed: those with a hit (about 1.6% of all), similar ones and a draw of the others.

SMILES	T cell modulator	Arrestin-AP2 inh	Pemphigus Ab inh	JMJD2C inh	LANA-H2A inh	HDAC3 inhib
CC(=O)c1ccc(NC(=S)Nc2ccc(Br)c(Cl)c2)cc1	809.3	3.4	99.2	5.6	35.8*	14.2
O=C(Nc1ccc(Cl)cc1Cl)c1cc2ccccc2o1	214.6	1.4	96.3*	4.7	-3.9	-13.5
CCOC(=O)N1CCN(C(=O)C2CCN(C(=O)c3ccc(C(C)(C)C)cc3)CC2)CC1	182.0	24.2	92.8	-9.2	-2.7	0.6
COc1cc(C(=O)Nc2nnc(C)s2)c([N+](=O)[O-])cc1OC	598.6	8.1	85.0*	3.3	0.8	-8.1
COc1ccc(S(=O)(=O)N(C)C[C@H]2Oc3c(NC(=O)Nc4ccc(C(F)(F)F)cc4)cccc3C(=O)N([C@H](C)CO)C[C@@H]2C)cc1	447.0	-1.8	103.8	-20.1	-3.8	32.3*
CN1C(=CC=C2C=C(I)C(=O)C(I)=C2)C(C)(C)c2ccccc21	.	32.4	58.9*	.	.	.
COc1ccc(/C=N/NC(=O)c2ccc(COc3cccc4cccnc34)cc2)cc1OC	185.1	-14.3	5.2*	-35.4	-1.1	3.6
CN(C(=O)c1ccc(NC(=O)Cc2ccc(NC(=O)C3CCN(S(=O)(=O)c4cccc([N+](=O)[O-])c4)CC3)cc2)cc1)C1CCCC1	.	30.3	95.0	.	.	.
CCOc1cccc(C(=O)Nc2ccc(N3CCN(S(C)(=O)=O)CC3)cc2)c1	464.9	12.8	-21.6*	10.0	-2.2	3.7
Nc1ccc2nc(CCCCCCc3nc4ccc(N)cc4[nH]3)[nH]c2c1	455.2	6.5	65.0*	9.3	1.0	2.9
CC(=O)NC1C(=O)N(CCN2CCOCC2)c2ccc(Br)cc21 (stereo not drawn)	76.5	-14.2	95.6	7.5	-2.1	-4.7
CCn1cc(C(=O)OCC(=O)N(C)Cc2ccccc2)c(=O)c2ccc(C)nc21	261.6	-7.5	114.8	-24.0	60.7*	0.4
COc1ccc(Cl)cc1NC(=O)CSc1nc2[nH]ncc2c(=O)[nH]1	.	.	99.3	.	.	.
O=C(NCCNc1ccc([N+](=O)[O-])cc1C(F)(F)F)c1ccccc1	209.0	5.9	101.5	52.0*	.	.
Cc1nc2ccc(NC(=O)COc3ccccc3C)cc2s1	306.5	-11.2	105.2	64.8*	7.8	-0.9
Cc1ccsc1C(=O)OCc1nc2ccsc2c(=O)[nH]1	399.7	-5.4	102.6	3.7	1.1	-2.9
CCCN1CCN(CCCNC(=O)c2ccc(NC(=O)C3=C(C)OCCS3)cc2)CC1	i	1.3	99.4	-5.0	2.0	-2.0
CC(C)(C)c1ccc(C2C(C#N)=C(N)Oc3n[nH]c(-c4cccnc4)c32)cc1 (stereo not drawn)	55.7	4.5	14.8*	-0.2	-2.4	3.4
O=C(O/N=C(/c1ccccc1)c1ccncc1)c1ccc(F)cc1	158.6	-5.2	99.8	5.7	-3.5	30.9*
COc1ccc(OCC(=O)Nc2nccs2)cc1	285.1	-38.3	116.8	10.3	5.1	-3.3
S=c1[nH]nc(COc2ccccc2)n1/N=C/C=C/c1ccco1	323.5	0.0	81.0*	17.1	2.2	6.6
O=C(c1cccnc1)N1N=C(C2CC2)CC1(O)C(F)(F)F (stereo not drawn)	112.4	-0.2	90.2	4.1	11.4*	.
O=C(O)c1cccc(Cn2cc(Cl)cn2)c1	301.3	20.8	98.2	-0.4	-2.0	-5.3
Nc1cccc(-c2nc3cc(S(=O)(=O)c4ccc5oc(-c6cccc(N)c6)nc5c4)ccc3o2)c1	475.4	-2.8	77.4*	5.4	1.3	2.9
CCOC(=O)c1c(N)nn(C(=O)C(C)(C)C)c1-c1ccccc1	973.8	1.1	91.6*	-6.5	-4.2	-1.3
SMILES	T cell modulator	Arrestin-AP2 inh	Pemphigus Ab inh	JMJD2C inh	LANA-H2A inh	HDAC3 inhib
COc1ccccc1NS(=O)(=O)c1cccc(C(=O)NCC(c2cccs2)N(C)C)c1 (stereo not drawn)	.	-10.5	100.1	.	.	.
CCCCCCN1C[C@H](n2cc(-c3ccc(F)cc3)nn2)[C@@H](O)C[C@@H]1c1ccc(C)cc1	.	.	99.3	.	.	.
Cc1[nH]n(-c2ccccc2)c(=O)c1/C=N/O	363.0	-3.5	98.6	-3.0	7.0	7.5
CC1=CC(C)(C)N2C(=O)C3(C(C#N)=C(N)Oc4cc(C)oc(=O)c43)c3cc(C)cc1c32 (stereo not drawn)	230.0	6.5	96.0	-5.1	2.2	14.1
COc1ccc(-c2nc3ncccc3n2O)cc1	339.2	-10.6	98.9	-22.0	-2.5	4.8
COc1ccc(-c2nc(CCl)cs2)cc1	335.5	-3.2	104.9	10.9	-5.0	-2.9
CCOC(=O)c1c(NC(=O)CN2CCN(S(=O)(=O)c3cc(Cl)ccc3Cl)CC2)sc(C(=O)N(C)C)c1C	.	-16.9	139.1	.	.	.
O=C(CSc1cn[nH]n1)Nc1ccccc1C(F)(F)F	75.6	20.3	108.1	7.7	1.8	0.1
CC(C)(C)C(=O)COC(=O)C1=NN(c2ccccc2)C(=O)CC1	316.5	22.4	102.1	2.4	3.8	-4.5
CCC/C=C(\CCC)C(NS(=O)(=O)c1ccc(C(F)(F)F)cc1)c1ccccc1 (stereo not drawn)	153.7	.	.	3.7	-0.1	26.6*
CCOc1ccc(N(CC(=O)NC2CC2)S(=O)(=O)c2ccc(C)cc2)cc1	553.8	-0.7	.	-6.0	4.5	-1.5
COC1CCCN(C(=O)c2ccc(OC3CCN(S(=O)(=O)N(C)C)CC3)cc2)C1 (stereo not drawn)	209.7	36.7	102.5	-3.0	4.2	-3.9
COc1cc2c3c(c1)C1(C(=O)N3C(C)(C)C=C2C)C(C#N)=C(N)Oc2cc(C)oc(=O)c21 (stereo not drawn)	.	-3.0	97.2	10.4	60.3*	.
CCOc1ccc(NC(=O)CN(C)C(=O)c2nc3nc(C)cc(C)n3n2)cc1OCC	438.2	-13.4	99.8	-22.3	34.9*	6.5
CCOC(=O)N1CCC(NC(=O)c2cc3c(-c4ccc(Cl)cc4)nn(C)c3s2)CC1	261.1	-0.1	91.2*	.	.	.
CN1/C(=C\C=C2/C(=O)Oc3ccccc3C2=O)C(C)(C)c2ccccc21	502.8	.	.	6.2	-2.0	5.4
O=C(O)CC(CNS(=O)(=O)c1cccc2nsnc12)c1ccccc1 (stereo not drawn)	595.7	30.6	40.2*	-19.2	-4.8	8.3
COc1ccc(C=NNc2ccc([N+](=O)[O-])cc2S(=O)(=O)Nc2ccccc2C(=O)O)cc1OC	177.9	16.4	115.6	1.2	-1.8	15.4
CC(C)[C@H](NC(=O)NCCC1=CCCCC1)C(=O)O	579.6	4.7	106.6	-14.4	-3.3	-0.6
O=C(O)c1ccccc1C1=Nc2ccc(O)cc2Oc2cc(O)ccc21	374.1	-6.3	99.6	44.5	16.9*	7.0
Cc1cc(C)c(NC(=O)CN(C)C(=O)CCN2C(=O)C3CCCCC3C2=O)c(C)c1 (stereo not drawn)	.	.	100.1	.	.	.
Cc1nn(C2CC(O)C(O)C(CO)O2)c(=O)[nH]c1=O (stereo not drawn)	.	-3.7	102.1	.	.	.
CCOc1ccc(/C=N/n2c(C)nc3ccccc3c2=O)cc1	254.1	-1.4	68.2*	0.8	-0.2	-2.9
COc1ccc(C(C(=O)NC(C)(C)C)N(C(=O)CCC(=O)Nc2cc(C)on2)c2cccc(C)c2C)cc1 (stereo not drawn)	150.3	-10.7	102.3	1.9	-13.4	3.2
